From ChEMBL document CHEMBL1155099, “Natural products in parallel synthesis: triazole libraries of nonactic acid” (2008)
Converted amounts (≈) assume the structure as drawn. The source made the active and inactive calls. No rule for the calls is given here.

Experiments:
[1] = tested on: Bacillus anthracis; test: Antibacterial activity against Bacillus anthracis at 1mM by almar blue dye reduction assay; format: functional, organism-based
[2] = tested on: Bacillus subtilis; test: Antibacterial activity against Bacillus subtilis by almar blue dye reduction assay; format: functional
Method in brief: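 Compounds advanced from the 1 mM screen were tested over a dilution series, with a top concentration of 1 mM, using Alamar Blue dye reduction. MIC is the lowest concentration with no dye reduction. Where inhibition was partial with some growth at the top concentration, the value is reported as '>'.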

[3] = tested on: Cryptococcus neoformans; test: Antifungal activity against Cryptococcus neoformans at 1 mM by almar blue dye reduction assay; format: functional, organism-based
Method in brief: (§1)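 Single-point primary screen at 1 mM using Alamar Blue dye reduction as the growth read-out.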

[4] = tested on: Saccharomyces cerevisiae; test: Antifungal activity against Saccharomyces cerevisiae at 1 mM by almar blue dye reduction assay; format: functional, organism-based; method in brief: as §1
[5] = tested on: Bacillus cereus; test: Antibacterial activity against Bacillus cereus at 1 mM by almar blue dye reduction assay; format: functional, organism-based; method in brief: as §1
[6] = tested on: Staphylococcus aureus; test: Antibacterial activity against Staphylococcus aureus at 1 mM by almar blue dye reduction assay; format: functional, organism-based; method in brief: as §1
[7] = tested on: Candida albicans; test: Antifungal activity against Candida albicans at 1 mM by almar blue dye reduction assay; format: functional, organism-based; method in brief: as §1
[8] = tested on: Pseudomonas aeruginosa; test: Antibacterial activity against Pseudomonas aeruginosa at 1 mM by almar blue dye reduction assay; format: functional, organism-based; method in brief: as §1
[9] = tested on: Escherichia coli; test: Antibacterial activity against Escherichia coli at 1 mM by almar blue dye reduction assay; format: functional, organism-based; method in brief: as §1
[10] = tested on: Bacillus subtilis; test: Antibacterial activity against Bacillus subtilis at 1 mM by almar blue dye reduction assay; format: functional, organism-based; method in brief: as §1

CCN(CC)C(=O)[C@H](C)C1CCC(C[C@@H](C)n2cc(C#CCNC(=O)Nc3cccc(C)c3)nn2)O1 (single isomer, unassigned)
Activity [1]: inactive | MIC [2]: 700 µg/mL (≈ 1420 µM) | Activity [3]: inactive | Activity [4]: inactive | Activity [5]: inactive | Activity [6]: inactive | Activity [7]: inactive | Activity [8]: inactive | Activity [9]: inactive

CC(C)NC(=O)[C@H](C)[C@H]1CC[C@@H](C[C@@H](C)n2cc(C#Cc3cccc4ccccc34)nn2)O1
Activity [1]: inactive | Activity [3]: inactive | Activity [10]: inactive | Activity [4]: inactive | Activity [5]: inactive | Activity [6]: inactive | Activity [7]: inactive | Activity [8]: inactive | Activity [9]: inactive

C[C@H](CC1CCC([C@@H](C)C(=O)N2CCCC2)O1)n1cc(C#CCOC(=O)OCc2ccccc2)nn1 (single isomer, unassigned)
Activity [1]: inactive | Activity [3]: inactive | Activity [10]: inactive | Activity [4]: inactive | Activity [5]: inactive | Activity [6]: inactive | Activity [7]: inactive | Activity [8]: inactive | Activity [9]: inactive

CC(C)NC(=O)[C@H](C)[C@H]1CC[C@@H](C[C@@H](C)n2cc(C#CCOc3ccc(C(F)(F)F)cc3)nn2)O1
Activity [1]: inactive | Activity [3]: inactive | Activity [10]: inactive | Activity [4]: inactive | Activity [5]: inactive | Activity [6]: inactive | Activity [7]: inactive | Activity [8]: inactive | Activity [9]: inactive

C[C@H](C[C@@H]1CC[C@H]([C@@H](C)C(=O)N2CCCC2)O1)n1cc(C#CCOc2ccccc2)nn1
Activity [1]: inactive | Activity [3]: inactive | Activity [10]: inactive | Activity [4]: inactive | Activity [5]: inactive | Activity [6]: inactive | Activity [7]: inactive | Activity [8]: inactive | Activity [9]: inactive

COc1cccc(OCC#Cc2cn([C@H](C)C[C@@H]3CC[C@H]([C@@H](C)C(=O)NC(C)C)O3)nn2)c1OC
Activity [1]: inactive | Activity [3]: inactive | Activity [10]: inactive | Activity [4]: inactive | Activity [5]: inactive | Activity [6]: inactive | Activity [7]: inactive | Activity [8]: inactive | Activity [9]: inactive

C[C@H](C[C@@H]1CC[C@H]([C@@H](C)C(=O)N2CCCC2)O1)n1cc(C#CCC2CCCC2)nn1
Activity [1]: inactive | Activity [3]: inactive | Activity [10]: inactive | Activity [4]: inactive | Activity [5]: inactive | Activity [6]: inactive | Activity [7]: inactive | Activity [8]: inactive | Activity [9]: inactive

C[C@H](C[C@@H]1CC[C@H]([C@@H](C)C(=O)N2CCN(CC3CCCO3)CC2)O1)n1cc(C#CCOc2ccc(Br)cc2)nn1 (some centres not stated)
Activity [1]: inactive | Activity [3]: inactive | Activity [10]: inactive | Activity [4]: inactive | Activity [5]: inactive | Activity [6]: inactive | Activity [7]: inactive | Activity [8]: inactive | Activity [9]: inactive

C[C@H](C[C@@H]1CC[C@H]([C@@H](C)C(=O)N2CCCC2)O1)n1cc(C#CCOc2ccc(C(F)(F)F)cc2)nn1
Activity [1]: inactive | Activity [3]: inactive | Activity [10]: inactive | Activity [4]: inactive | Activity [5]: inactive | Activity [6]: inactive | Activity [7]: inactive | Activity [8]: inactive | Activity [9]: inactive

CCCCCC#Cc1cn([C@H](C)C[C@@H]2CC[C@H]([C@@H](C)C(=O)NC(C)C)O2)nn1
Activity [1]: inactive | Activity [3]: inactive | Activity [10]: inactive | Activity [4]: inactive | Activity [5]: inactive | Activity [6]: inactive | Activity [7]: inactive | Activity [8]: inactive | Activity [9]: inactive

C[C@H](C[C@@H]1CC[C@H]([C@@H](C)C(=O)N2CCN(CC3CCCO3)CC2)O1)n1cc(C#CCN2CCC(c3ccccc3)CC2)nn1 (some centres not stated)
Activity [1]: inactive | Activity [3]: inactive | Activity [10]: inactive | Activity [4]: inactive | Activity [5]: inactive | Activity [6]: inactive | Activity [7]: inactive | Activity [8]: inactive | Activity [9]: inactive

CCCNC(=O)NCC#Cc1cn([C@H](C)CC2CCC([C@@H](C)C(=O)NC(C)C)O2)nn1 (single isomer, unassigned)
Activity [1]: inactive | Activity [3]: inactive | Activity [10]: inactive | Activity [4]: inactive | Activity [5]: inactive | Activity [6]: inactive | Activity [7]: inactive | Activity [8]: inactive | Activity [9]: inactive

C[C@H](C[C@@H]1CC[C@H]([C@@H](C)C(=O)N2CCCC2)O1)n1cc(C#Cc2ccccn2)nn1
Activity [1]: inactive | Activity [3]: inactive | Activity [10]: inactive | Activity [4]: inactive | Activity [5]: inactive | Activity [6]: inactive | Activity [7]: inactive | Activity [8]: inactive | Activity [9]: inactive

CCN(CC)C(=O)[C@H](C)[C@H]1CC[C@@H](C[C@@H](C)n2cc(C#CCOc3ccccc3)nn2)O1
Activity [1]: inactive | Activity [3]: inactive | Activity [10]: inactive | Activity [4]: inactive | Activity [5]: inactive | Activity [6]: inactive | Activity [7]: inactive | Activity [8]: inactive | Activity [9]: inactive

Cc1cccc(NC(=O)NCC#Cc2cn([C@H](C)CC3CCC([C@@H](C)C(=O)N4CCN(CC5CCCO5)CC4)O3)nn2)c1 (single isomer, unassigned)
Activity [1]: inactive | Activity [3]: inactive | Activity [10]: inactive | Activity [4]: inactive | Activity [5]: inactive | Activity [6]: inactive | Activity [7]: inactive | Activity [8]: inactive | Activity [9]: inactive

C[C@H](C[C@@H]1CC[C@H]([C@@H](C)C(=O)N(C)Cc2ccccc2)O1)n1cc(C#CCOc2ccc(Br)cc2)nn1
Activity [1]: inactive | Activity [3]: inactive | Activity [10]: inactive | Activity [4]: inactive | Activity [5]: inactive | Activity [6]: inactive | Activity [7]: inactive | Activity [8]: inactive | Activity [9]: inactive

CCN(CC)C(=O)[C@H](C)[C@H]1CC[C@@H](C[C@@H](C)n2cc(C#Cc3ccccc3)nn2)O1
Activity [1]: inactive | Activity [3]: inactive | Activity [10]: inactive | Activity [4]: inactive | Activity [5]: inactive | Activity [6]: inactive | Activity [7]: inactive | Activity [8]: inactive | Activity [9]: inactive

CCOC(=O)C#Cc1cn([C@H](C)CC2CCC([C@@H](C)C(=O)N(C)Cc3ccccc3)O2)nn1 (single isomer, unassigned)
Activity [1]: inactive | Activity [3]: inactive | Activity [10]: inactive | Activity [4]: inactive | Activity [5]: inactive | Activity [6]: inactive | Activity [7]: inactive | Activity [8]: inactive | Activity [9]: inactive

C[C@H](CC1CCC([C@@H](C)C(=O)N(C)Cc2ccccc2)O1)n1cc(C#CCNC(=O)OCc2ccccc2)nn1 (single isomer, unassigned)
Activity [1]: inactive | Activity [3]: inactive | Activity [10]: inactive | Activity [4]: inactive | Activity [5]: inactive | Activity [6]: inactive | Activity [7]: inactive | Activity [8]: inactive | Activity [9]: inactive

CCCNC(=O)NCC#Cc1cn([C@H](C)CC2CCC([C@@H](C)C(=O)N(C)Cc3ccccc3)O2)nn1 (single isomer, unassigned)
Activity [1]: inactive | Activity [3]: inactive | Activity [10]: inactive | Activity [4]: inactive | Activity [5]: inactive | Activity [6]: inactive | Activity [7]: inactive | Activity [8]: inactive | Activity [9]: inactive

COc1ccc(C#Cc2cn([C@H](C)C[C@@H]3CC[C@H]([C@@H](C)C(=O)N(C)Cc4ccccc4)O3)nn2)cc1
Activity [1]: inactive | Activity [3]: inactive | Activity [10]: inactive | Activity [4]: inactive | Activity [5]: inactive | Activity [6]: inactive | Activity [7]: inactive | Activity [8]: inactive | Activity [9]: inactive

CCCCCC#Cc1cn([C@H](C)C[C@@H]2CC[C@H]([C@@H](C)C(=O)N3CCN(CC4CCCO4)CC3)O2)nn1 (some centres not stated)
Activity [1]: inactive | Activity [3]: inactive | Activity [10]: inactive | Activity [4]: inactive | Activity [5]: inactive | Activity [6]: inactive | Activity [7]: inactive | Activity [8]: inactive | Activity [9]: inactive

CC(C)NC(=O)[C@H](C)[C@H]1CC[C@@H](C[C@@H](C)n2cc(C#CCN3CCOCC3)nn2)O1
Activity [1]: inactive | Activity [3]: inactive | Activity [10]: inactive | Activity [4]: inactive | Activity [5]: inactive | Activity [6]: inactive | Activity [7]: inactive | Activity [8]: inactive | Activity [9]: inactive
